Results published in ChEMBL document CHEMBL4513216, “Probing the Open Global Health Chemical Diversity Library for Multistage-Active Starting Points for Next-Generation Antimalarials” (ACS Infect Dis, 2020).

Test: Toxicity liver stage against HepG2, at 10uM
Format: cell-based
Parameters: test concentration 10 uM, cell line HepG2-A16-CD81EGFP
Details: human, HepG2-A16-CD81EGFP cells; read-out: INHIBITION
Outline: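 Uninfected HepG2-A16-CD81EGFP cells, 3 × 10^3 per well, 1536-well, plated on prespotted compound at 10 μM final, parasite-free screening media added to match infected plates; puromycin 10 μM positive, DMSO 0.5% negative; run in parallel with 48 h PbLuc assay at 37 °C, 5% CO2; viability by CellTiter-Glo luminescence, normalized to controls.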

Compound | cytotoxicity at 10 µM [%]
COC(=O)c1cccc2nc([C@H]3CCN(Cc4ccccc4)C3)oc12 | 6.06
CCOC(=O)[C@@H]1[C@@H](OC)C(=O)N(C)C12CCN(C(=O)C(CC)CC)CC2 | -0.00815
CCCC(O)CN1CCC(=O)N(C)Cc2cc(F)ccc21 (stereo unspecified) | -124
CC(C)(C)OC(=O)N1CC(=O)N(Cc2ccco2)CC(O)C1 (stereo unspecified) | 4.11
O=c1c(NCCO)c(N2CCN(c3ccccc3)CC2)c1=O | -6.95
O=C(Cn1ncc2c(c1=O)CCCC2)Nc1cccc2[nH]ccc12 | 3.16
CCCNC(=O)Cn1nc(C)c2cnn(C(C)(C)C)c2c1=O | -3.57
CC(=O)Nc1cnc(Oc2ccccc2F)nc1 | -4.23
O=C(c1ncn2c1CNS(=O)(=O)c1ccccc1-2)N1CC=CC1 | 10.5
Cc1cccc(NC(=O)N2Cc3c(CN(C)C)nn(C)c3C2)c1 | 7.77
CCCS(=O)(=O)N1CCC2(CC(=O)N(c3cnn(C)c3)C2)C1 (stereo unspecified) | 4.59
CCOCCCNC(=O)CN(c1cccc(F)c1)S(C)(=O)=O | 7.77
COC(=O)c1cccc(C(=O)N2CCN(c3ccccc3F)CC2)n1 | -10.9
CC(=O)NCC(=O)N1C[C@H](OCc2cccnc2)[C@H]2COC[C@H]21 | -7.12
O=C(NCc1cccc(F)c1)N1CCC2(CC(=O)N(c3ccsc3)C2)C1 (stereo unspecified) | -10
CCn1nc(C)c2c1cnn2CCNS(=O)(=O)CC | 2.63
CN(C)Cc1cn(-c2ccccc2C(=O)NCC2CCCCN2C)cn1 (stereo unspecified) | -0.94
O=S1(=O)NCC2(CCN(Cc3ccc(Cl)s3)C2)Oc2ncccc21 (stereo unspecified) | 4.65
CN(C)CCN(C)S(=O)(=O)CC1CCOCC1 | -5.38
CC(C)(C)c1ccc2c(c1)CCN2C(=O)c1ccc(=O)[nH]n1 | 2.87
COCCNC(=O)N1CCN(C(C)C(=O)NC(C)C)CC1 (stereo unspecified) | 10.6
O=S(=O)(NC1CCCOC1)c1ccc(C(F)(F)F)nc1 (stereo unspecified) | -1.38
O=C(COCCOc1ccccc1)NC1CCN(C(=O)C2CC2)CC1 | -7.67

Compound | cytotoxicity at 10 µM [%]
CC(C)c1nnc(CN2CCc3ccc(S(N)(=O)=O)cc32)o1 | 3.2
COc1cccc(-c2nc(CNCc3cccnc3)cs2)c1 | -9.37
Cc1oc(CNC(=O)Cc2cccc(OC(F)F)c2)cc1C(=O)O | 7.04
CC(O)C1CCN(c2cc(Cl)ccc2C#N)CC1 (stereo unspecified) | 4.92
Cc1noc(C)c1C(=O)NCCc1cccs1 | 12
O=C(Nc1cn[nH]c1)NC1CCN(c2ccccc2OC(F)F)C1 (stereo unspecified) | 26.1
Cc1ccn2ncc(C(=O)N3CCCC(c4noc(C)n4)C3)c2n1 (stereo unspecified) | -7.29
COc1cccc(CC(=O)N2CCN(c3cccc(C)c3)C(C)C2)c1 (stereo unspecified) | 8.63
COc1cc(C2(C(=O)NCC(=O)NC3CC3)CC2)ccc1C | -17.4
CCOc1ncccc1NC(=O)N1CCCC1c1cc(C)no1 (stereo unspecified) | 0.87
Cc1ccccc1C(O)CNS(=O)(=O)Cc1cccc(C#N)c1 (stereo unspecified) | -5.43
CC(C)S(=O)(=O)CC(=O)NCC(Cc1ccc(F)cc1)C(N)=O (stereo unspecified) | 6.75
CC(c1nc(C(C)(C)C)no1)N1CCN(C(=O)CN2CCOCC2)CC1 (stereo unspecified) | -3.51
O=C(c1ccc(Cl)o1)N1CCCC1c1nnc2n1CCCCC2 (stereo unspecified) | -4.52
O=C(c1cccnc1OCC(F)(F)F)N1CCCn2ncnc21 | -6.47
NC(=O)c1cccc(CN2CCOC(Cn3cccn3)C2)c1 (stereo unspecified) | -2.69
CCCC(C#N)NC(=O)COC1CCCCC1 (stereo unspecified) | 8.71
CC(C)(C)c1ncc(C(=O)NCCn2ccnc2)s1 | 3.39
COc1ccc(-n2ccc(CNCc3cccc(OC)c3)n2)cc1 | 3.12
CCCNC(=O)C1CCN(CC(O)c2ccccc2)CC1 (stereo unspecified) | -2.21
Nc1cc2c(nn1)CCN(C(=O)c1ccccc1Oc1cccnc1)C2 | -6.21
CN(C)C(CNCc1nc(-c2ccsc2)no1)c1cccs1 (stereo unspecified) | 16.3
CS(=O)(=O)NCCCNCc1cc(F)ccc1Br | 15.7

Compound | cytotoxicity at 10 µM [%]
O=C1CC[C@H](C(=O)Nc2cnn(-c3ccccc3Br)c2)N1 | -2.84
CC(C)c1ccc(CS(=O)(=O)Cc2nc(N)nc(N(C)C)n2)cc1 | 7.34
CC(OCC1CC1)C(=O)NCc1ccc(Cn2ccnc2)cc1 (stereo unspecified) | 15.6
Cc1cc(C)n(CC2CCCN2CCCS(=O)(=O)N(C)C)n1 (stereo unspecified) | -13.2
CN(Cc1ccco1)Cc1ccccc1CNC(=O)c1cc[nH]n1 | -8.11
CCc1ccc(C2CCCCCN2Cc2nc(CCOC)no2)o1 (stereo unspecified) | 1.15
CN(C)C1COC2(CCN(Cc3ccncc3)CC2)C1 (stereo unspecified) | -69.2
CSCC[C@@H](CO)n1ccnc1-c1nccn1C | -2.84
c1ccc(CNc2ncc(CN3CCCN4CCC[C@H]4C3)cn2)cc1 | -9.53
OCCCN1CCOC(c2ccc(F)cc2)C1 (stereo unspecified) | -7.09
O=C(c1ccc(CN2CCCCC2)cc1)N1Cc2cnn(CCO)c2C1 | 12.6
O=C(c1ccc(S(=O)(=O)NCCc2ccccn2)cc1)N1CCCC1 | 13.2
CSCc1noc(CN2CCC3(CC2)CC(=O)N(CC(C)C)C3)n1 | -0.0813
O=C(O)[C@@H]1CN(CC(=O)N2CCCCC2)C[C@H]1c1ccc(F)cc1 | -3.95
Cn1ccnc1CN(CCO)C(=O)c1nc2ccccc2s1 | 4.46
O=c1[nH]ccc2cc(-c3cc(O)cc(CCC4CCCCN4)c3)ccc12 (stereo unspecified) | 1.81
O=C(c1cccc(F)c1)N1C[C@@H](CN2CCCCC2)[C@@H](CO)C1 | 3.78
COC1CCN(S(=O)(=O)N2CC(c3ccccc3)C(C)(C)C2)CC1 (stereo unspecified) | 3.64
Cc1ccc(-c2nc(CN3CCOCC3)no2)cc1N1CCNC1=O | -5.73
Cc1ccccc1-n1cc(CN(C)C[C@@H]2CCCN3CCCC[C@H]23)cn1 | -3.09
CN(Cc1cc2cc(F)ccc2[nH]1)c1cc(C2CCCNC2)ncn1 (stereo unspecified) | 7.16
CCN(CC)C(CNCc1ccc(C)o1)c1ccco1 (stereo unspecified) | 3.23
CCn1ccc(C(=O)N(C)Cc2cnn(-c3cccc(OC)c3)c2)n1 | 6.26

Compound | cytotoxicity at 10 µM [%]
CCN(CC)CCC(=O)N1CCc2c(nc(N(C)C)nc2N(C)C)C1 | -14.4
Cc1n[nH]c(C)c1CNc1ccc(-c2nc(C3CC3)no2)cn1 | -24.3
CC(C)=CCN1CC2(CCN(Cc3c(F)cccc3F)CC2)CC1=O | -17
CC(C)N(C)CCC(=O)N1CCCC(c2ccc(C(=O)O)cc2)C1 (stereo unspecified) | -4.1
COc1ccc2cc(-c3n[nH]cc3CN3CCSCC3)ccc2c1 | 2.22
O=C(NCCCN1CCOCC1)C1CCCN(Cc2ccco2)C1 (stereo unspecified) | -0.911
COc1ccc(F)c(CN2CCCC3(CCN(C(=O)CSC)C3)C2)c1 (stereo unspecified) | 0.15
COc1ccc(CCC(=O)N2CCNCC2C(=O)N2CCOCC2)cc1 (stereo unspecified) | 4.34
Cc1ncsc1CCN(C)Cc1cc2n(n1)CCN(S(C)(=O)=O)C2 | -12.8
O=C(CSc1ccccn1)N1CCN(CCO)[C@@H]2CS(=O)(=O)C[C@@H]21 | 9.87
CC(C)[C@@H]1CN(Cc2ccccc2C#N)C[C@H]1N(C)C | -18.7
Cc1nc(C)c(C(=O)NCCNc2cc(N3CCCC3)ncn2)s1 | -73.4
NC(=O)c1cc(-c2cccc(C(=O)O)c2)cs1 | 2.77
N#Cc1ccccc1C(=O)N1C[C@H](CO)C[C@H](CN2CCCC2)C1 | -17
CCCS(=O)(=O)N1CCN(c2ccnc(N3CCCC3)n2)CC1 | -11.3
COc1ccc(OC)c(CNCc2c(C(C)C)nn(C)c2N(C)C)c1 | -5.89
CC(Cn1ccnc1)NC(=O)Nc1ccccn1 (stereo unspecified) | -16.4
O=C(Nc1cc(C(F)(F)F)c[nH]c1=O)N1CCCSCC1 | -5.77
Cc1nc(C)n(CC2CCCN2CC(=O)Nc2ccnn2C(C)C)n1 (stereo unspecified) | -14
CCc1[nH]ncc1C(=O)N1CCCN(Cc2cnn(C(C)C)c2)CC1 | -12
O=C(c1ccc2c(c1)OCO2)N1CCN(c2cnccn2)CC1 | -7.1
O=C(NCc1nn(-c2ccccc2)c2c1CCC2)NC1CC1 | -9.14
Cc1nn(C)c(C)c1C1CCCN1Cc1cccc(C(=O)N(C)C)c1 (stereo unspecified) | -11.9

Compound | cytotoxicity at 10 µM [%]
CCN(CC1CCCO1)C(=O)Nc1cc(C(=O)OC)ccc1F (stereo unspecified) | -4.77
CCn1cnnc1CNC(=O)N(C)Cc1ccc2c(c1)OCCO2 | -1.96
CCn1cc(NC(=O)NCc2ccc(CN3CCOCC3)cc2)cn1 | -6.63
O=C(CCc1ccccn1)N1CCN(C(=O)CC2CCCCC2)CC1 | -1.8
O=C(Cc1ccc(-n2cccn2)cc1)N1CCCC(n2cccn2)C1 (stereo unspecified) | 4.6
O=C(Cc1ccc2c(c1)OCCO2)N1CCCC(n2ccnc2)C1 (stereo unspecified) | 3.8
c1cc(CN2CCc3ncnc(C4CCOC4)c3CC2)ccn1 (stereo unspecified) | -0.703
c1coc(CNc2ncc3c(n2)C2(CCNC2)COC3)c1 (stereo unspecified) | 10.7
O=C(c1ccncc1)N1CCCn2nnc(COCCO)c2C1 | 10.5
O=C([C@H]1C[C@H]2OCC[C@H]2N(CC2CC2)C1)N1CCCCO1 | -69.2
Cc1ccc(NCc2cn3c(n2)CN(Cc2ccc(C)o2)CC3)nn1 | 8.19
COc1cccc(CN2C[C@@H]3COC[C@]3(CN3CCOCC3)C2)c1 | -80.6
COCCN1CCO[C@@H]2CN(C(=O)NCc3cccnc3)CC[C@@H]2C1 | 6.65
CCOCC1CN(Cc2ccncc2)Cc2nn(C)cc21 (stereo unspecified) | -79.8
COCCN1CCC12CCN(c1ncccn1)C2 (stereo unspecified) | 9.76
CCOCC1CN(S(C)(=O)=O)Cc2cnn(CC3CCOCC3)c21 (stereo unspecified) | -0.851
CN1CCN(C2CCN(C(=O)CCC3CCCC3)CC2)CC1 | 6.35
CN(C)C(=O)C1CCC2(CCNCC2)C1 (stereo unspecified) | 8.59
CCOC(=O)c1cnn(C2CCN(C(=O)CC3C=CCC3)CC2)c1N (stereo unspecified) | 7.87
